Laboratory results as given in ChEMBL document CHEMBL1134346, “Labeling and evaluation of N-[11C]methylated quinoline-2-carboxamides as potential radioligands for visualization of peripheral benzodiazepine receptors” (J Med Chem, 2001).

Columns and labels:
[1] = organism: Rattus norvegicus; assay: Tissue (heart) distribution in Albino male CD rats after 5 minutes expressed as percent of injected dose per gram of organ.; type: ADME, organism-based; settings: in vivo
Outline: (§1)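 Radioligand given in saline into tail vein of male albino CD rats (225-250 g); 100-200 µCi per animal, 1-2 Ci/µmol at injection depending on radioligand. Three rats per time point were decapitated under light ether anaesthesia. Blood, plasma, brain regions and washed organs were weighed and gamma-counted. Uptake is %I.D./g tissue, mean ± SD.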

[2] = organism: Rattus norvegicus; assay: Tissue (plasma) distribution in Albino male CD rats after 60 minutes expressed as percent of injected dose per gram of organ.; type: ADME, organism-based; settings: in vivo, 1 h
Outline: (§2)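 Male albino CD rats (225-250 g) received the 11C-labelled radioligand in saline by tail-vein injection. Three rats per time point were decapitated under light ether anaesthesia at 5, 15, 30, 60 or 90 min. Blood was collected heparinized and plasma separated by centrifugation. The pituitary was dissected from the brain. Lung, liver (three-lobe pieces) and right deltoid muscle were sampled, washed in cold saline, gamma-counted and weighed. Results are %I.D./g.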

[3] = organism: Rattus norvegicus; assay: Tissue (liver) distribution in Albino male CD rats after 5 minutes expressed as percent of injected dose per gram of organ.; type: ADME, organism-based; settings: in vivo; outline: as §2
[4] = organism: Rattus norvegicus; assay: Tissue (kidney) distribution in Albino male CD rats after 15 minutes expressed as percent of injected dose per gram of organ.; type: ADME, organism-based; settings: in vivo, 0.25 h; outline: as §1
[5] = target: Translocator protein (Rattus norvegicus) (UniProt P16257); assay: Tissue (adrenal gland) concentration of radioactivity at 30 min post-injection into Albino male CD rats after pretreatment with cold PK 11195.; type: functional, tissue-based
Outline: (§3)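 Separate groups of five rats received tail-vein PK 11195 (1.4-1.6 mg; 5 mg/kg) in 30 µL DMSO:EtOH 1:1, or vehicle alone, immediately before iv radioligand (90-170 µCi in saline, 0.9-1 Ci/µmol). Rats were decapitated at 30 min and tissues gamma-counted; values are %I.D./g.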

[6] = target: Translocator protein (Rattus norvegicus) (UniProt P16257); assay: Tissue (spleen) concentration of radioactivity at 30 min post-injection into Albino male CD rats after pretreatment with cold PK 11195.; type: functional, tissue-based
Outline: (§4)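 Blocking study in male albino CD rats, five per group. Immediately before the 11C radioligand (in saline, i.v. tail vein), rats received 30 µL tail-vein PK 11195 (5 mg/kg; 1.4-1.6 mg) in DMSO:EtOH 1:1, or vehicle. Rats were decapitated at 30 min. Tissues were dissected, washed, gamma-counted and weighed as in the biodistribution study. Results are %I.D./g.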

[7] = organism: Rattus norvegicus; assay: Tissue (lung) distribution in Albino male CD rats after 90 minutes expressed as percent of injected dose per gram of organ.; type: ADME, organism-based; settings: in vivo, 1.5 h; outline: as §2
[8] = organism: Rattus norvegicus; assay: Tissue (spleen) distribution in Albino male CD rats after 30 minutes expressed as percent of injected dose per gram of organ.; type: ADME, organism-based; settings: in vivo, 0.5 h; outline: as §2
[9] = organism: Rattus norvegicus; assay: Tissue (testicle) distribution in Albino male CD rats after 5 minutes expressed as percent of injected dose per gram of organ.; type: ADME, organism-based; settings: in vivo; outline: as §2
[10] = target: Translocator protein (Rattus norvegicus) (UniProt P16257); assay: Tissue (muscle) concentration of radioactivity at 30 min post-injection into Albino male CD rats after pretreatment with cold PK 11195.; type: functional; outline: as §4
[11] = organism: Rattus norvegicus; assay: Tissue (cerebellum) distribution in Albino male CD rats after 30 minutes expressed as percent of injected dose per gram of organ.; type: ADME, organism-based; settings: in vivo, 0.5 h; outline: as §1
[12] = organism: Rattus norvegicus; assay: Tissue (intestine) distribution in Albino male CD rats after 60 minutes expressed as percent of injected dose per gram of organ.; type: ADME, organism-based; settings: in vivo, 1 h; outline: as §1
[13] = organism: Rattus norvegicus; assay: Tissue (kidney) distribution in Albino male CD rats after 5 minutes expressed as percent of injected dose per gram of organ.; type: ADME, organism-based; settings: in vivo; outline: as §1
[14] = organism: Rattus norvegicus; assay: Tissue (spleen) concentration of radioactivity at 30 min post-injection into Albino male CD rats with vehicle.; type: ADME, organism-based; settings: in vivo, 0.5 h; outline: as §4
[15] = organism: Rattus norvegicus; assay: Tissue (adrenal gland) distribution in Albino male CD rats after 60 minutes expressed as percent of injected dose per gram of organ.; type: ADME, organism-based; settings: in vivo, 1 h; outline: as §1
[16] = organism: Rattus norvegicus; assay: Tissue (liver) distribution in Albino male CD rats after 90 minutes expressed as percent of injected dose per gram of organ.; type: ADME, organism-based; settings: in vivo, 1.5 h; outline: as §2
[17] = organism: Rattus norvegicus; assay: Tissue (pituitary) distribution in Albino male CD rats after 5 minutes expressed as percent of injected dose per gram of organ.; type: ADME, organism-based, Pituitary gland; settings: in vivo; outline: as §2
[18] = organism: Rattus norvegicus; assay: Tissue (pituitary) distribution in Albino male CD rats after 15 minutes expressed as percent of injected dose per gram of organ.; type: ADME, organism-based, Pituitary gland; settings: in vivo, 0.25 h; outline: as §2
[19] = organism: Rattus norvegicus; assay: Tissue (testicle) distribution in Albino male CD rats after 15 minutes expressed as percent of injected dose per gram of organ.; type: ADME, organism-based; settings: in vivo, 0.25 h; outline: as §2
[20] = target: Translocator protein (Rattus norvegicus) (UniProt P16257); assay: Tissue (blood) concentration of radioactivity at 30 min post-injection into Albino male CD rats after pretreatment with cold PK 11195.; type: functional, tissue-based; outline: as §3
[21] = organism: Rattus norvegicus; assay: Tissue (spleen) distribution in Albino male CD rats after 90 minutes expressed as percent of injected dose per gram of organ.; type: ADME, organism-based; settings: in vivo, 1.5 h
[22] = organism: Rattus norvegicus; assay: Tissue (adrenal gland) distribution in Albino male CD rats after 90 minutes expressed as percent of injected dose per gram of organ.; type: ADME, organism-based; settings: in vivo, 1.5 h; outline: as §1
[23] = target: Translocator protein (Rattus norvegicus) (UniProt P16257); assay: Tissue (liver) concentration of radioactivity at 30 min post-injection into Albino male CD rats after pretreatment with cold PK 11195.; type: functional, tissue-based; outline: as §3
[24] = organism: Rattus norvegicus; assay: Tissue (adrenal gland) distribution in Albino male CD rats after 30 minutes expressed as percent of injected dose per gram of organ.; type: ADME, organism-based; settings: in vivo, 0.5 h; outline: as §1
[25] = organism: Rattus norvegicus; assay: Tissue (cerebellum) distribution in Albino male CD rats after 60 minutes expressed as percent of injected dose per gram of organ.; type: ADME, organism-based; settings: in vivo, 1 h; outline: as §1
[26] = organism: Rattus norvegicus; assay: Tissue (plasma) distribution in Albino male CD rats after 30 minutes expressed as percent of injected dose per gram of organ.; type: ADME, organism-based; settings: in vivo, 0.5 h; outline: as §2
[27] = organism: Rattus norvegicus; assay: Tissue (adrenal gland) concentration of radioactivity at 30 min post-injection into Albino male CD rats with vehicle.; type: ADME, organism-based; settings: in vivo, 0.5 h; outline: as §3
[28] = organism: Rattus norvegicus; assay: Tissue (adrenal gland) distribution in Albino male CD rats after 15 minutes expressed as percent of injected dose per gram of organ.; type: ADME, organism-based; settings: in vivo, 0.25 h; outline: as §1
[29] = organism: Rattus norvegicus; assay: Tissue (plasma) distribution in Albino male CD rats after 5 minutes expressed as percent of injected dose per gram of organ.; type: ADME, organism-based; settings: in vivo; outline: as §2
[30] = organism: Rattus norvegicus; assay: Tissue (cortex) concentration of radioactivity at 30 min post-injection into Albino male CD rats with vehicle.; type: ADME, organism-based; settings: in vivo, 0.5 h; outline: as §3
[31] = organism: Rattus norvegicus; assay: Tissue (spleen) distribution in Albino male CD rats after 5 minutes expressed as percent of injected dose per gram of organ.; type: ADME, organism-based; settings: in vivo; outline: as §2
[32] = organism: Rattus norvegicus; assay: Tissue (muscle) distribution in Albino male CD rats after 90 minutes expressed as percent of injected dose per gram of organ.; type: ADME, organism-based; settings: in vivo, 1.5 h; outline: as §2
[33] = organism: Rattus norvegicus; assay: Tissue (kidney) concentration of radioactivity at 30 min post-injection into Albino male CD rats with vehicle.; type: ADME, organism-based; settings: in vivo, 0.5 h; outline: as §3
[34] = organism: Rattus norvegicus; assay: Tissue (cortex) distribution in Albino male CD rats after 30 minutes expressed as percent of injected dose per gram of organ.; type: ADME, organism-based; settings: in vivo, 0.5 h; outline: as §1
[35] = organism: Rattus norvegicus; assay: Tissue (cerebellum) distribution in Albino male CD rats after 90 minutes expressed as percent of injected dose per gram of organ.; type: ADME, organism-based; settings: in vivo, 1.5 h; outline: as §1
[36] = organism: Rattus norvegicus; assay: Tissue (heart) concentration of radioactivity at 30 min post-injection into Albino male CD rats with vehicle.; type: ADME, organism-based; settings: in vivo, 0.5 h; outline: as §3
[37] = organism: Rattus norvegicus; assay: Tissue (testicle) distribution in Albino male CD rats after 60 minutes expressed as percent of injected dose per gram of organ.; type: ADME, organism-based; settings: in vivo, 1 h; outline: as §2
[38] = organism: Rattus norvegicus; assay: Tissue (blood) distribution in Albino male CD rats after 30 minutes expressed as percent of injected dose per gram of organ.; type: ADME, organism-based; settings: in vivo, 0.5 h; outline: as §1
[39] = organism: Rattus norvegicus; assay: Tissue (heart) distribution in Albino male CD rats after 60 minutes expressed as percent of injected dose per gram of organ.; type: ADME, organism-based; settings: in vivo, 1 h; outline: as §1
[40] = organism: Rattus norvegicus; assay: Tissue (liver) distribution in Albino male CD rats after 30 minutes expressed as percent of injected dose per gram of organ.; type: ADME, organism-based; settings: in vivo, 0.5 h; outline: as §2

Sequence of Translocator protein (Rattus norvegicus) (P16257 whole entry, looked up): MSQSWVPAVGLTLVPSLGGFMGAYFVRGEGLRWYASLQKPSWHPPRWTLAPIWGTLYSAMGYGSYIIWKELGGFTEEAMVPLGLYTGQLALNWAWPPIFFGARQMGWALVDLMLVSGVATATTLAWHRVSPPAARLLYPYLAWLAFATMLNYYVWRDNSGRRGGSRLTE

Compound	I.D./g [1] [%]	I.D./g [2] [%]	I.D./g [3] [%]	I.D./g [4] [%]	I.D./g [5] [%]	I.D./g [6] [%]	I.D./g [7] [%]	I.D./g [8] [%]	I.D./g [9] [%]	I.D./g [10] [%]	I.D./g [11] [%]	I.D./g [12] [%]	I.D./g [13] [%]	I.D./g [14] [%]	I.D./g [15] [%]	I.D./g [16] [%]	I.D./g [17] [%]	I.D./g [18] [%]	I.D./g [19] [%]	I.D./g [20] [%]	also measured
CCC(C)N(C)C(=O)c1nc2ccccc2c(-c2ccccc2)c1C (stereo not given)	0.86	0.03	0.64	0.6	> 0.94	< 0.11	1.27	1.25	0.06	> 0.07	0.09	0.4	0.59	0.56	2.27	0.27	0.22	0.2	0.05	< 0.06	I.D./g [21]: 1.06%; I.D./g [22]: 1.8%; I.D./g [23]: < 0.56%; I.D./g [24]: 2.54%; I.D./g [25]: 0.05%; I.D./g [26]: 0.03%; I.D./g [27]: 1.6%; I.D./g [28]: 1.38%; I.D./g [29]: 0.12%; I.D./g [30]: 0.05%; I.D./g [31]: 0.5%; I.D./g [32]: 0.12%; I.D./g [33]: 0.45%; I.D./g [34]: 0.07%; I.D./g [35]: 0.04%; I.D./g [36]: 0.77%; I.D./g [37]: 0.09%; I.D./g [38]: 0.06%; I.D./g [39]: 1.26%; I.D./g [40]: 0.55%
CCC(C)N(C)C(=O)c1nc2ccccc2c(-c2ccccc2F)c1C (stereo not given)	0.68	0.06	0.41	0.73	< 0.78	< 0.09	1.55	0.77	0.04	< 0.03	0.09	0.25	0.41	0.28	2.85	0.39	0.16	0.27	0.09	> 0.04	I.D./g [21]: 0.71%; I.D./g [22]: 2.22%; I.D./g [23]: < 0.45%; I.D./g [24]: 2.78%; I.D./g [25]: 0.07%; I.D./g [26]: 0.06%; I.D./g [27]: 1.79%; I.D./g [28]: 2.53%; I.D./g [29]: 0.11%; I.D./g [30]: 0.05%; I.D./g [31]: 0.34%; I.D./g [32]: 0.08%; I.D./g [33]: 0.35%; I.D./g [34]: 0.1%; I.D./g [35]: 0.06%; I.D./g [36]: 0.35%; I.D./g [37]: 0.09%; I.D./g [38]: 0.11%; I.D./g [39]: 0.6%; I.D./g [40]: 0.55%
Cc1c(C(=O)N(C)Cc2ccccc2)nc2ccccc2c1-c1ccccc1	1.79	0.05	0.37	1.17	< 0.17	< 0.02	1.21	1.46	0.06	> 0.02	0.12	0.62	0.79	0.26	4	0.4	0.33	0.49	0.12	> 0.02	I.D./g [21]: 1.56%; I.D./g [22]: 3.74%; I.D./g [23]: < 0.16%; I.D./g [24]: 2.99%; I.D./g [25]: 0.08%; I.D./g [26]: 0.06%; I.D./g [27]: 0.62%; I.D./g [28]: 2.29%; I.D./g [29]: 0.16%; I.D./g [30]: 0.02%; I.D./g [31]: 0.28%; I.D./g [32]: 0.21%; I.D./g [33]: 0.19%; I.D./g [34]: 0.09%; I.D./g [35]: 0.09%; I.D./g [36]: 0.35%; I.D./g [37]: 0.15%; I.D./g [38]: 0.06%; I.D./g [39]: 2.09%; I.D./g [40]: 0.43%
